ChEMBL document CHEMBL1133588 (J Med Chem, 2000)

Legend:
Format in all cases: tissue-based
[1] = target: T1, Muscarinic acetylcholine receptor M1 (Rattus norvegicus, UniProt P08482); assay: Binding affinity at Muscarinic acetylcholine receptor M1 in Rat brain homogenate by [3H]pirenzepine displacement.
T1 sequence (P08482 whole entry): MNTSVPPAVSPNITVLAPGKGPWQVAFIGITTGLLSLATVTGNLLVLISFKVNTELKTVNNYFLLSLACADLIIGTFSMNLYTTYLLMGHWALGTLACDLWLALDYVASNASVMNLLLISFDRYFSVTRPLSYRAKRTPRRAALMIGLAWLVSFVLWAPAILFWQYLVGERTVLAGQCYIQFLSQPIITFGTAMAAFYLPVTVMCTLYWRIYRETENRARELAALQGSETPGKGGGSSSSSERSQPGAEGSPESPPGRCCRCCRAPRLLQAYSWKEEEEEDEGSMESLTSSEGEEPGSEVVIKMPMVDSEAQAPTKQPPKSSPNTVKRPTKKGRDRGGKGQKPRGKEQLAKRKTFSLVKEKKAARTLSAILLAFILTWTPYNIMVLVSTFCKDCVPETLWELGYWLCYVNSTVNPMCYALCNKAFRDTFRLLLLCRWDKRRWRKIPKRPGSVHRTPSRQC

[2] = target: T1, Muscarinic acetylcholine receptor M1; assay: Compound is tested for displacement of [3H]pirenzepine at […] in Rat brain homogenate.
How it was run: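 Whole rat brain minus cerebellum, homogenised in 10 mM Tris-HCl/320 mM sucrose pH 7.4; 10000g pellet. Binding in 10 mM Tris-HCl with 5 mM MgCl2, […], [3H]pirenzepine 3 nM final, 1 h at 37 °C. Competitor 0.01 nM–100 µM. Filtration through PEI-soaked GF/B filters. At least three experiments in triplicate; Ki from nonlinear curve fitting.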

[3] = target: Sodium-dependent dopamine transporter (Rattus norvegicus, UniProt P23977); assay: Displacement of [3H]WIN-35428 from the dopamine transporter in rat caudate putamen
How it was run: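 Male Sprague-Dawley rat caudate putamen, fresh washed membranes in Krebs-HEPES pH 7.4, 0.5% w/v. Filtration on BSA-soaked GF/B filters. Three experiments in triplicate; Ki from nonlinear least-squares fitting of pooled replicates.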

Sequence of Sodium-dependent dopamine transporter (P23977 whole entry): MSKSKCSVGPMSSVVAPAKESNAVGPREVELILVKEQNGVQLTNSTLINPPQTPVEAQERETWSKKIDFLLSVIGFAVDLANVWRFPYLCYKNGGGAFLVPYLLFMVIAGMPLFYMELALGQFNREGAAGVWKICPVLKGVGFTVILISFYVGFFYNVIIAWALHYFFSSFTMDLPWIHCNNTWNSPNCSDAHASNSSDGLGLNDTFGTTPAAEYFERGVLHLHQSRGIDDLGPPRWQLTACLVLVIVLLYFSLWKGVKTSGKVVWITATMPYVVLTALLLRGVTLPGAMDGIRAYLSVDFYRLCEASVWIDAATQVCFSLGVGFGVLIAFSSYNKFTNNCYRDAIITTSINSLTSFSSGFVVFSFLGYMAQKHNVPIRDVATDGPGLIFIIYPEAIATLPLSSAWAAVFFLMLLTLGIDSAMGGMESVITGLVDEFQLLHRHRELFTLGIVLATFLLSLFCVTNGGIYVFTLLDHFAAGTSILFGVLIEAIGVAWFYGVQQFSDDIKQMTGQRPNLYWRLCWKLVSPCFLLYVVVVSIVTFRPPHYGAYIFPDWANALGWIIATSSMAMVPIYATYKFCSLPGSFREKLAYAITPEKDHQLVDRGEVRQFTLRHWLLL

SMILES	Ki [1]	Ki [2]	Ki [3]
CCCCN1C2CCC1CC(OC(c1ccc(F)cc1)c1ccc(F)cc1)C2 (stereo not given)	399 nM		
Fc1ccc(CCCN2C3CCC2CC(OC(c2ccc(F)cc2)c2ccc(F)cc2)C3)cc1 (stereo not given)		686 nM	
Fc1ccc(CN2C3CCC2CC(OC(c2ccc(F)cc2)c2ccc(F)cc2)C3)cc1 (stereo not given)		1540 nM	
Fc1ccc(C(OC2CC3CCC(C2)N3)c2ccc(F)cc2)cc1 (stereo not given)	203 nM		
Fc1ccc(C(OC2CC3CCC(C2)N3Cc2cccc3ccccc23)c2ccc(F)cc2)cc1 (stereo not given)	1790 nM		367 nM
Fc1ccc(C(OC2CC3CCC(C2)N3CCCc2ccccc2)c2ccc(F)cc2)cc1 (stereo not given)		312 nM	
Fc1ccc(C(OC2CC3CCC(C2)N3Cc2ccccc2)c2ccc(F)cc2)cc1 (stereo not given)		1030 nM	
C=CCCN1C2CCC1CC(OC(c1ccc(F)cc1)c1ccc(F)cc1)C2 (stereo not given)	278 nM		31.9 nM
O=[N+]([O-])c1ccc(-c2ccc(COCCN3C4CCC3CC(OC(c3ccc(F)cc3)c3ccc(F)cc3)C4)cc2)cc1 (stereo not given)		460 nM	
CC[C@H](CN1C2CCC1CC(OC(c1ccc(F)cc1)c1ccc(F)cc1)C2)c1ccccc1 (stereo not given in full)	2360 nM		228 nM
C[C@@H](CN1C2CCC1CC(OC(c1ccc(F)cc1)c1ccc(F)cc1)C2)c1ccccc1 (stereo not given in full)	392 nM		477 nM
CC[C@@H](CN1C2CCC1CC(OC(c1ccc(F)cc1)c1ccc(F)cc1)C2)c1ccccc1 (stereo not given in full)	1440 nM		400 nM
C[C@H](CN1C2CCC1CC(OC(c1ccc(F)cc1)c1ccc(F)cc1)C2)c1ccccc1 (stereo not given in full)	1900 nM		301 nM
Fc1ccc(C(OC2CC3CCC(C2)N3Cc2ccc(Cl)c(Cl)c2)c2ccc(F)cc2)cc1 (stereo not given)	3880 nM		392 nM
CC(C)[C@H](N)CN1C2CCC1CC(OC(c1ccc(F)cc1)c1ccc(F)cc1)C2 (stereo not given in full)	4020 nM		29.5 nM
Fc1ccc(C(OC2CC3CCC(C2)N3C/C=C/c2ccccc2)c2ccc(F)cc2)cc1 (stereo not given)		401 nM	86.4 nM
Nc1ccc(CCCCN2[C@@H]3CC[C@H]2C[C@@H](OC(c2ccc(F)cc2)c2ccc(F)cc2)C3)cc1	134 nM		
O=[N+]([O-])c1ccc(CCCCN2[C@@H]3CC[C@H]2C[C@@H](OC(c2ccc(F)cc2)c2ccc(F)cc2)C3)cc1	299 nM		
NCCN1[C@@H]2CC[C@H]1C[C@@H](OC(c1ccc(F)cc1)c1ccc(F)cc1)C2	1250 nM		13.9 nM
Fc1ccc(C(O[C@H]2C[C@H]3CC[C@@H](C2)N3CCc2c[nH]c3ccccc23)c2ccc(F)cc2)cc1		3280 nM	44.6 nM
C=CCN1C2CCC1CC(OC(c1ccc(F)cc1)c1ccc(F)cc1)C2 (stereo not given)	177 nM		
CC(C)[C@@H](N)CN1C2CCC1CC(OC(c1ccc(F)cc1)c1ccc(F)cc1)C2 (stereo not given in full)	2180 nM		56.4 nM
Fc1ccc(C(OC2CC3CCC(C2)N3CC2CC2)c2ccc(F)cc2)cc1 (stereo not given)		257 nM	
